FXIa inh 1536 = human FXIa protease inhibitors, primary screen, biochemical, 1536-well; Coagulation factor XI (Homo sapiens), P03951; purified FXIa, Boc-Glu-Ala-Arg-AMC fluorogenic substrate; inhibition, % at 5 µM; 220,000 tested, 0.14% active; AID 798, 2007;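 active = inhibition of at least 40%; inactive = inhibition below 40%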;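 note: fluorescence of freed AMC excited at 355 nm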
FXIIa inh 1536 = human FXIIa protease inhibitors, primary screen, biochemical, 1536-well; inhibition, % at 5 µM; 220,000 tested, 0.3% active; Coagulation factor XII (Homo sapiens), P00748; purified FXIIa, Boc-QGR-AMC fluorogenic substrate, 2 h; in the data active = inhibition above about 40%
Target sequence (P00748 20-372 limits assumed): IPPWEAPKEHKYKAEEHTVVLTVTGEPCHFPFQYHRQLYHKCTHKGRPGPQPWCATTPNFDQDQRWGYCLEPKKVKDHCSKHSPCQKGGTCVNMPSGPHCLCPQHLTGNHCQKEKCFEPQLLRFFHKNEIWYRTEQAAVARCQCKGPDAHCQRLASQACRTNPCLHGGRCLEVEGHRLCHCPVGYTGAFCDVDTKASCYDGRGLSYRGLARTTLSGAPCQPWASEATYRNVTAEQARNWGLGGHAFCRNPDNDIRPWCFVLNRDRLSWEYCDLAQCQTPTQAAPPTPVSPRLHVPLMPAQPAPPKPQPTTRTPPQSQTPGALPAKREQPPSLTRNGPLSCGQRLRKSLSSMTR
Target sequence (P00748 373-615 limits assumed): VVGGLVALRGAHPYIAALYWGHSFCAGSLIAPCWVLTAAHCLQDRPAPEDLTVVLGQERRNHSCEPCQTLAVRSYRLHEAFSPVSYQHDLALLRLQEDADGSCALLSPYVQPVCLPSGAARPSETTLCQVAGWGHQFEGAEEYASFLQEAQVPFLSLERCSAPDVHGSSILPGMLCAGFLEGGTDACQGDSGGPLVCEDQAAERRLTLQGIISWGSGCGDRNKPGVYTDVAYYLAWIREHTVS
Thrombin inh = human alpha-thrombin inhibitors, primary screen, counter-screen for coagulation protease inhibitor project, biochemical, 1536-well, fluorogenic AMC substrate | 220,000 tested, 0.26% active | Prothrombin (Homo sapiens), P00734 | AID 1046, 2008 | inhibition, % at 5 µM | Boc-VPR-AMC fluorogenic substrate cleavage;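 active = inhibition at or above 40%; inactive = inhibition below 40%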
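Assay system: human alpha-thrombin enzyme. Reagent: Boc-VPR-AMC substrate, 15 µM final. Compound dosing: one concentration per compound, 5 µM, with 0.2% DMSO. Incubation: room-temperature reaction. Technique: AMC fluorescence, 355/460 nm. Measure: % inhibition relative to enzyme controls and enzyme-free blanks.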
KLK5 inh = human KLK5 protease inhibitors, primary screen, biochemical, 1536-well. recombinant hK5, fluorogenic AMC substrate cleavage. AID 873, 2007. 210,000 tested, 0.59% active. Kallikrein-5 (Homo sapiens), Q9Y337. inhibition, % at 5 µM;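 active = inhibition of 40% or more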
Of the large screens only hits and unclear results are named; the others gave an inactive call. Hits are enriched below; roughly 1% of the tested compounds scored in any of these assays.

CCCCn1c(O)c(C(=O)/C=C/c2c[nH]c3ccccc23)c(=O)[nH]c1=O	none
CCOC(=O)C1(c2ccccc2)CCN(Cc2cccc(C(=O)O)c2)CC1	KLK5 inh 44
CC(=O)N1CCN(c2ccc(N=Cc3c(O)n(-c4ccc(Cl)cc4)c(=O)[nH]c3=O)cc2)CC1	KLK5 inh 59
CN(CC1COc2ccccc2O1)c1nc(-c2cccnc2)nc2ccccc12 (stereo not drawn)	KLK5 inh 53
CN(C)C(=O)CSc1nnc([C@@H](N)Cc2ccccc2)o1	FXIIa inh 1536 61, Thrombin inh 61
O=P(C(=Nc1ccc(Cl)cc1)N1CCOCC1)(N1CCOCC1)N1CCOCC1	KLK5 inh 42
Cc1nc(SCc2c(Cl)cccc2Cl)nc(OC(=O)N(C)C)c1C	none
N=C1SCC(=O)N1Cc1ccccc1	none
CCC(=NCC1CCCO1)c1c(O)n(-c2ccc(Cl)cc2)c(=O)[nH]c1=O (stereo not drawn)	none
CCNc1cc(N2CCNCC2)ccc1[N+](=O)[O-]	FXIa inh 1536 68
CN(C)C(Cc1ccccc1)C(=O)c1ccc(-c2ccccc2)cc1 (stereo not drawn)	KLK5 inh 98
CCOc1ccc(N2C(=O)NC(=O)/C(=C/c3cnc(SC)nc3)C2=O)cc1	none
O=C(N/N=C/c1c(O)n(Cc2ccco2)c(=O)[nH]c1=O)c1ccccc1O	none
OC1/C(=C/c2ccccc2F)N2CCC1CC2 (stereo not drawn)	none
Cc1ccccc1N1C(=O)CC(=O)NC1=O	none
NNC(=O)CN1C(=O)CN=C(c2ccccc2)c2cc(Br)ccc21	FXIIa inh 1536 44
CCN(CC)P(=O)(c1n(CC)cc[n+]1CC)N(CC)CC	none
CC1CCCC(C)N1/N=C/c1c[nH]c2ccc(Br)cc12 (stereo not drawn)	KLK5 inh 45
O=c1[nH]c(=O)n(Cc2ccco2)c(O)c1C=NCc1ccco1	KLK5 inh 44
CCC(=NCC1CCCO1)c1c(O)n(-c2ccccc2)c(=O)[nH]c1=O (stereo not drawn)	KLK5 inh 61
N=c1n(CCO)c2ccccc2n1Cc1ccccc1	Thrombin inh 67
CC1CC(NC(=O)C2C3CCC(O3)C2C(=O)O)CC(C)(C)C1 (stereo not drawn)	FXIIa inh 1536 46
C[C@]12CCC(=O)C=C1CCC1C2CC[C@@]2(C)C1CC[C@@]2(O)CC#N (stereo partly drawn)	KLK5 inh 62
CCN(CC)CCN=Cc1c(O)n(Cc2ccco2)c(=O)[nH]c1=O	none
C#C[C@]1(O)CC[C@H]2[C@@H]3CCC4=CC(=O)CC[C@]4(C)[C@H]3CC[C@@]21C	none
Cc1ccccc1NC(=O)CCl	Thrombin inh 50
C=COCCn1c(C)c(C(C)=O)c2cc(O)ccc21	none
O=P(O)(Oc1ccccc1)OC(c1ccccc1)C(F)(F)C(F)(F)F (stereo not drawn)	none
O=c1[nH]c(=S)n(C2CCCCC2)c(O)c1/C=N/N1CCOCC1	none
CCOc1ccc(-c2c(C)n(-c3ccc(OCC)cc3)c3[n+]2CCCCC3)cc1	FXIa inh 1536 51, FXIIa inh 1536 46
CC(=O)c1c(C)n(CCCOC(C)C)c2ccc(O)cc12	KLK5 inh 43
CN(C)CP(=O)(Nc1ccccc1)N(C)C (stereo not drawn)	KLK5 inh 67
CCOc1ccc(-n2c(-c3ccoc3)nc3ccccc3c2=O)cc1	none
Cc1[nH]c2ccccc2c1C(=O)C(=O)N1CC2CC(C1)c1cccc(=O)n1C2 (stereo not drawn)	none
COc1ccc(OCC(=O)N2CCN(C/C=C/c3ccccc3)CC2)cc1	Thrombin inh 82 (no result: FXIIa inh 1536)
CN1CCC(N(C)c2nc(-c3ccc([N+](=O)[O-])cc3)nc3ccccc23)CC1	none
O=C(NCCN1CCOCC1)c1ccc(Cl)nc1Cl	none (no result: Thrombin inh)
CCN1CC2([N+](=O)[O-])CC=C(Cl)C([N+](=O)[O-])(C1)C2 (stereo not drawn)	none
CCN(CC)c1ccc(N=Cc2c(O)n(-c3ccc(Cl)cc3)c(=O)[nH]c2=O)cc1	none
CC1CCN(c2cc(Br)c([N+](=O)[O-])cc2F)CC1	none
O=C(c1ccc2c3c(cccc13)CC2)C1CCCN(CC2CC2)C1 (stereo not drawn)	none
CCCC(C)C1C(C#N)=C(N)Oc2c1c(=O)oc1ccccc21 (stereo not drawn)	KLK5 inh 68
Cn1nnc(CC[N+](C)(C)C)n1	FXIa inh 1536 56, Thrombin inh 43
CC(=O)N1N=C(c2c(O)n(C)c(=O)n(C)c2=O)CC1c1ccccc1 (stereo not drawn)	none
COc1ccc(NC(=O)c2cc([N+](=O)[O-])ccc2N2CCNCC2)cc1	KLK5 inh 51
CCc1ccccc1N1C(=O)CC(=O)NC1=O	FXIa inh 1536 42, Thrombin inh 46

High-throughput results (PubChem)
